# Data: ChEMBL document CHEMBL1687827, “Profiling the Aspergillus fumigatus proteome in response to caspofungin” (2011)
# Activity calls are given as the source filed them. The rule behind the calls is not given here.
# Experiments:
# Aspergillus fumigatus [1] = assay: Induction of change in hypothetical protein locus AFUA_5G14680 level in iTRAQ-116 labelled secreted fraction of drug-susceptible Aspergillus fumigatus KU80 delta-akuB at 0.12 ug/ml after 48 hrs in YPD medium by MS (MS/MS) analysis relative to control; type: functional
# How it was run: (§1)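 Conidia (1 × 10⁵/ml) grown in YPD, 37°C, 225 rpm, ± 0.12 μg/ml caspofungin; filtrate taken as secreted fraction, French-press lysate 5,000 × g pellet as cell wall/plasma membrane. Trypsin digests 8-plex iTRAQ-labelled (drug-free channels as references), pooled, 2D-chromatography, MS/MS. Median-normalized; protein ratio = median of unique-peptide ratios, log2 normalized.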
# Aspergillus fumigatus [2] = assay: Induction of change in Ribosomal protein S21e gene expression in drug-susceptible Aspergillus fumigatus KU80 delta-akuB at 0.12 ug/ml after 24 hrs in YPD medium by microarray analysis relative to control; type: functional
# How it was run: (§2)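 Mycelia grown in YPD ± 0.12 μg/ml caspofungin (1 × 10⁵ conidia/ml, 37°C, shaking) and harvested at 24 or 48 h. Total RNA extracted, DNase-treated and quality-checked; 2 μg labelled per TIGR SOP M007 and hybridized to whole-genome arrays. Three independent experiments with dye flip (6 replicates); drug vs untreated fold change.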
# Aspergillus fumigatus [3] = assay: Induction of change in 60s ribosomal protein L24, putative protein level in iTRAQ114 labelled cell wall fraction of drug-susceptible Aspergillus fumigatus KU80 delta-akuB at 0.12 ug/ml after 24 hrs in YPD medium by MS (MS/MS) analysis relative to control; type: functional
# How it was run: (§3)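 Conidia at 1 × 10⁵/ml grown shaking at 37°C in YPD with or without 0.12 μg/ml caspofungin; mycelia filtered at 24 or 48 h. Secreted fraction taken from the filtrate; cell wall/plasma membrane pellet recovered after French-press lysis and a 5,000 × g spin. Proteins trypsin-digested and iTRAQ-labelled, drug vs no-drug channels at each time, then 2D LC-MS/MS. Protein ratio is the median of ratios from uniquely assigned peptides after median normalization.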
# Aspergillus fumigatus [4] = assay: Induction of change in alanine aminotransferase, putative protein level in iTRAQ-116 labelled secreted fraction of drug-resistant Aspergillus fumigatus EMFR-S678P at 0.12 ug/ml after 48 hrs in YPD medium by MS (MS/MS) analysis relative to control; type: functional, organism-based
# How it was run: (§4)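 Conidia at 1 × 10⁵/ml were grown at 37°C, shaking at 225 rpm, in YPD with or without 0.12 μg/ml caspofungin for 24 or 48 h. The culture filtrate was kept as the secreted fraction. Mycelia were lysed by French press in HEPES/glycerol/EDTA/PMSF/DTT buffer, and the 5,000 × g pellet was washed to give CW/PM. Proteins were reduced, alkylated and trypsin-digested at 37°C overnight, then iTRAQ-labelled and run by 2D LC-MS/MS. Ratios are the median of unique-peptide ratios, median-normalized, versus the no-drug control.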
# Aspergillus fumigatus [5] = assay: Induction of change in alkaline serine protease protein level in iTRAQ114 labelled cell wall fraction of drug-susceptible Aspergillus fumigatus KU80 delta-akuB at 0.12 ug/ml after 24 hrs in YPD medium by MS (MS/MS) analysis relative to control; type: functional; how it was run: as §3
# Aspergillus fumigatus [6] = assay: Induction of change in Class III chitinase ChiA1 protein level in iTRAQ114 labelled cell wall fraction of drug-susceptible Aspergillus fumigatus KU80 delta-akuB at 0.12 ug/ml after 24 hrs in YPD medium by MS (MS/MS) analysis relative to control; type: functional; how it was run: as §4
# Aspergillus fumigatus [7] = assay: Induction of change in citrate synthase, eukaryotic protein level in iTRAQ-116 labelled cell wall fraction of drug-susceptible Aspergillus fumigatus KU80 delta-akuB at 0.12 ug/ml after 48 hrs in YPD medium by MS (MS/MS) analysis relative to control; type: functional; how it was run: as §3
# Aspergillus fumigatus [8] = assay: Induction of change in phosphoglycerate kinase PgkA, putative protein level in iTRAQ-116 labelled secreted fraction of drug-susceptible Aspergillus fumigatus KU80 delta-akuB at 0.12 ug/ml after 48 hrs in YPD medium by MS (MS/MS) analysis relative to control; type: functional; how it was run: as §1
# Aspergillus fumigatus [9] = assay: Induction of change in Mitochondrial hypoxia-responsive domain protein level in iTRAQ-116 labelled cell wall fraction of drug-resistant Aspergillus fumigatus EMFR-S678P at 0.12 ug/ml after 24 hrs in YPD medium by MS (MS/MS) analysis relative to control; type: functional, organism-based; how it was run: as §4
# Aspergillus fumigatus [10] = assay: Induction of change in cytosolic small ribosomal subunit S4, putative gene expression in drug-susceptible Aspergillus fumigatus KU80 delta-akuB at 0.12 ug/ml after 24 hrs in YPD medium by microarray analysis relative to control; type: functional; how it was run: as §2
# Aspergillus fumigatus [11] = assay: Antifungal activity against drug-resistant Aspergillus fumigatus EMFR-S678P assessed as change in hyphal morphology by YPD medium; type: functional; conditions: read-out: MEC
# How it was run: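 CLSI M38-A2 broth microdilution, run in triplicate in RPMI or YPD medium as the line specifies. Caspofungin was dissolved in sterile water. The minimum effective concentration (MEC) was the lowest concentration giving a significant change in hyphal morphology visible to the eye.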
structure (smiles),measurement,setting,value
CC[C@H](C)C[C@H](C)CCCCCCCCC(=O)N[C@H]1C[C@@H](O)[C@@H](NCCN)NC(=O)[C@@H]2[C@@H](O)CCN2C(=O)[C@H]([C@H](O)CCN)NC(=O)[C@H]([C@H](O)[C@@H](O)c2ccc(O)cc2)NC(=O)[C@@H]2C[C@@H](O)CN2C(=O)[C@H]([C@@H](C)O)NC1=O [CASPOFUNGIN],fold change (FC),Aspergillus fumigatus [1],-2.5
same,fold change (FC),Aspergillus fumigatus [2],3.6
same,fold change (FC),Aspergillus fumigatus [3],1.5
same,Activity,Aspergillus fumigatus [4],inactive
same,fold change (FC),Aspergillus fumigatus [5],1.3
same,fold change (FC),Aspergillus fumigatus [6],-12.1
same,fold change (FC),Aspergillus fumigatus [7],-1.2
same,fold change (FC),Aspergillus fumigatus [8],-2.8
same,Activity,Aspergillus fumigatus [9],inactive
same,fold change (FC),Aspergillus fumigatus [10],3.8
same,minimal effective concentration,Aspergillus fumigatus [11],> 16 µg/mL
